Screens (PubChem)
A selection: hits, their analogues and other compounds. The true share with any hit is near 5.7%.
Mdm2 MdmX PPI = inhibitors of human Mdm2-MdmX association, primary screen, cell-based, luminescence, split luciferase, SaOS-2, uHTS; Protein Mdm4 (Homo sapiens) + E3 ubiquitin-protein ligase Mdm2 (Homo sapiens), …; SaOS-2 split-luciferase Mdm2/MdmX complementation; inhibition, % at 8 µM; 330,000 tested, 3% active; AID 485346, 2010;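 active = inhibition of at least 50% at 8 µM in the primary screen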
Target sequence (O15151 whole entry, looked up): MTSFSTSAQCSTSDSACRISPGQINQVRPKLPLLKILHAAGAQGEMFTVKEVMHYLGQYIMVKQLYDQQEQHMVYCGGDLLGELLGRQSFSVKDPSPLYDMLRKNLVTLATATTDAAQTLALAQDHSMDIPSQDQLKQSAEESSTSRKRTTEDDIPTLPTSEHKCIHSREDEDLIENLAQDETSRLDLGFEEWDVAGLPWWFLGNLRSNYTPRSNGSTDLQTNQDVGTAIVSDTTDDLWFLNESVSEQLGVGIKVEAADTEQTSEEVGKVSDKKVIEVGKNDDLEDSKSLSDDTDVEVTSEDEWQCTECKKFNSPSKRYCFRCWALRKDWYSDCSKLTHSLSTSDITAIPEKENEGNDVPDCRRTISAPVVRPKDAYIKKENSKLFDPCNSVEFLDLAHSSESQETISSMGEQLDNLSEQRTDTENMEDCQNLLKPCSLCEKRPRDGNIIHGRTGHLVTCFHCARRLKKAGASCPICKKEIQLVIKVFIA
Target sequence (Q00987 whole entry, looked up): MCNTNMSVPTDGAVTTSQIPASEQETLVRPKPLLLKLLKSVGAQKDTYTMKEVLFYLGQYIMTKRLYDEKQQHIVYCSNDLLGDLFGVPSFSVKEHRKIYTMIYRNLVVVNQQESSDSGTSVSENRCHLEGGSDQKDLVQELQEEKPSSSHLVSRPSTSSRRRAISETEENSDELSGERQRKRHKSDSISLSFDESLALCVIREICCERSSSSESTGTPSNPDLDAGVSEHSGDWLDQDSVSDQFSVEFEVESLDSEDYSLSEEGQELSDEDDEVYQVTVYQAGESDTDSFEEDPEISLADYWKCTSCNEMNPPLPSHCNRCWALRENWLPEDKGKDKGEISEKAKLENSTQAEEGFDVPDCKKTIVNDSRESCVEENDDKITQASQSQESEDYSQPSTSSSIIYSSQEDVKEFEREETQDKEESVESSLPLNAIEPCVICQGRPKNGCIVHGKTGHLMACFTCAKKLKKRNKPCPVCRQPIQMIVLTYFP
Beta cell apopt = inhibitors of cytokine-induced beta cell apoptosis, primary screen, luminescence. 300,000 tested, 0.8% active. protection from apoptosis, % (concentration not given with the values). INS-1E cytokine-induced death, ATP luminescence, 48 h; percent of positive-control rescue, neutral wells zero;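 active = Every replicate reaches about 75%, or at least half do and their mean reaches it too, limit read from the data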;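 also: 0% = cytokine-treated negative control wells and 100% = positive control rescue; higher means more ATP so stronger rescue from cytokine killing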
SKKanGAS inh = S. pyogenes SKKanGAS growth inhibitors in kanamycin, primary screen, streptokinase expression inhibitor project, SKKanGAS strain, BacTiter-Glo luminescence. 6 h. inhibition, % at 7.5 µM. 300,000 tested, 1.3% active;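 active = mean replicate score, as percent of positive control median, at least 50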;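 also: strain carries kanamycin resistance gene driven by streptokinase promoter and grows in 40 µg/ml kanamycin; loss of luminescence reflects streptokinase promoter inhibition or plain growth inhibition; 0% = median of DMSO wells and 100% = positive control at its reference dose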
Calb FLC = C. albicans growth inhibition with fluconazole, primary screen, CaCi-2 strain, Alamar Blue fluorescence. C. albicans CaCi-2 (fluconazole-resistant clinical isolate) + fluconazole, 48 h. growth inhibition, % (concentration not given with the values). 300,000 tested, 0.57% active. AID 1979, 2009;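 active = growth inhibition above about 58% in most replicates, limit read from the data, passing the limit was not always enough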;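 also: all wells also contain fluconazole at 8 µg/ml as a sub-toxic cotreatment; 0% = median of DMSO wells and 100% = median of geldanamycin control wells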
CSC inhib = cancer stem cell viability inhibitors, primary screen, luminescence; cancer stem cell-like cells viability; inhibition, % at 7.5 µM; 300,000 tested, 1.1% active; in the data active = inhibition above about 75%; tested in HMLE shEcad cells
T cruzi repl = inhibitors of intracellular T. cruzi growth, primary screen, luminescence, NIH3T3 host cells. T. cruzi beta-gal in NIH3T3, 90 h. inhibition, % (concentration not given with the values). 300,000 tested, 1.4% active. AID 1885, 2009;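 active = mean inhibition across valid replicates above about 55%, limit read from the data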;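 also: signal also drops with host cell toxicity which is not excluded here; 0% = plate median of DMSO wells and 100% = zero luminescence signal; higher percent means less beta-gal luminescence so fewer parasites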
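Assay system: NIH/3T3 host cells with β-galactosidase reporter T. cruzi; input: 5,000 host fibroblasts per well; compound: single 50 nL compound addition per well in DMSO; timing: ≥90 h infection period, 3 h prior cell attachment; measured by: GalScreen β-gal luminescence, detergent lysis, 60 min; evaluation: percent inhibition of parasite-derived β-gal signal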
Mdm2-MdmX conf = Mdm2-MdmX complex disruptors, retested hits, confirmation, luminescence, single concentration; shares compounds with Mdm2 MdmX PPI; Mdm2-MdmX binding, luminescent assay; inhibition, % at 8 µM; 10,000 tested, 55% active; AID 489028, 2010; in the data active = inhibition above about 40%
FLuc counter = full-length luciferase signal inhibition, confirmation, counter-screen for Mdm2/MdmX interaction inhibitor project, cell-based, single concentration, SaOS-2. shares compounds with Mdm2 MdmX PPI. SaOS-2 full-length luciferase counterscreen, luminescence. inhibition, % at 8 µM. 6,200 tested, 77% active. AID 504607, 2011;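 active = mean inhibition at 8 µM reaching about 37%, which flags the compound as non-specific, limit read from the data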;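 also: p53-null SaOS-2 cells with luciferase driven by a doxycycline-inducible promoter; compound on cells about two nights before reading with doxycycline added after day one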
Active calls of the source: *; · = not tested or not shown.

SMILES	Mdm2 MdmX PPI	Beta cell apopt	SKKanGAS inh	Calb FLC	CSC inhib	T cruzi repl	Mdm2-MdmX conf	FLuc counter
CCC(=O)NC(NC(=S)Nc1cccc2cccnc12)C(Cl)(Cl)Cl (configuration not stated)	-18	-5	1	8	-5	-15	·	·
COc1ccc(-c2[nH]ncc2N=Nc2ccccc2)cc1	66*	-14	29	-1	94*	6	58*	85*
CCC(C)(C)C1CCC(NC(=O)N2CCN(c3ccccc3O)CC2)CC1 (configuration not stated)	-4	-6	2	-2	6	20	·	·
COc1cccc(-c2nc(Oc3cc(C)cc(C)c3)c3ccccc3n2)c1O	64*	-1	0	-5	8	-4	30	·
Cc1ccc(NC(=O)/C(=C\c2ccc([N+](=O)[O-])cc2)NC(=O)c2ccccc2)cc1	27	-2	6	14	-14	-5	·	·
Cc1ccc(-c2nn(Cc3ccccc3)cc2/C=C/C(=O)O)cc1	5	6	3	10	·	15	·	·
C[C@@]12C(=O)Nc3cc(F)ccc3C(=O)N1[C@H]1c3ccccc3OC[C@@H]1[C@@H]2c1ccccc1	31	3	·	·	12	·	·	·
Cc1ccc(C(=O)O/N=C(\N)c2ccc(C(F)(F)F)cn2)cc1	57*	·	-3	-5	·	4	-16	·
Cc1cccc(/C(N)=N/OC(=O)c2ccoc2C)c1	94*	38	-6	10	2	20	47*	167*
COc1ccc(C(NC(=O)c2c(F)c(F)c(F)c(F)c2F)c2ccccc2)cc1 (configuration not stated)	77*	3	8	0	48	-10	-1	·
CCOc1ccccc1NC(=O)c1ccc(C(=O)Nc2ccccc2OCC)nc1	91*	1	1	1	-9	-13	10	·
COc1ccc(/C=C2\COc3ccccc3C2=O)c(OC)c1	59*	4	-1	17	60	-4	34	76*
Nc1nnnn1/N=C/C(Br)=C/c1ccccc1	100*	42	0	56	122*	-16	93*	50*
COc1cc(C(=O)Nc2ccc3c(c2)CCN3C(C)=O)cc(OC)c1OC	59*	11	-4	-2	61	-4	59*	62*
CCC1(c2ccccc2)ON(c2c(Br)cccc2Br)C1=O (configuration not stated)	93*	-8	·	·	43	·	91*	47*
CCc1nc2ccccc2c(=O)n1NC(=O)c1c(O)c2cccc3c2n(c1=O)CCC3	17	-5	46	-4	31	-6	·	·
Cn1cc(C(=O)c2ccc(Cl)cc2Cl)cc1C(=O)N/N=C(\N)COc1ccc(Cl)cc1Cl	67*	19	71*	-5	-17	14	41*	40*
COc1cc(-c2nc3ccc4ccccc4c3c3c2CCC3)cc(OC)c1OC	62*	32	-1	7	30	21	57*	57*
COc1cccc2[nH]c3c(N4CCCCC4)ncnc3c12	8	10	3	-23	7	16	·	·
COc1cc(/C=C/[N+](=O)[O-])ccc1OCc1cccc(C(=O)O)c1	55*	·	16	-4	·	-26	47*	35
COc1cc(C(=O)Nc2ccc3c(c2)Cc2ccccc2-3)cc(OC)c1OC	47	5	-3	3	25	-13	·	·
O=c1cc(CN2CCN(c3ccccc3F)CC2)c2cc(O)c(-c3ccccc3)cc2o1	3	-4	-1	25	-4	8	·	·
COc1ccc(-c2cc(=O)oc3c(C)c(OCC(=O)Nc4cccnc4)ccc23)cc1	51*	-2	3	1	31	-2	-7	·
Cc1cccc(NC(=S)N=Nc2c(O)n(C)c3ccc(S(=O)(=O)N4CCOCC4)cc23)c1	54*	41	20	-4	29	44	54*	64*
CC1=CC(C)(C)N2C(=O)C3(C(C#N)=C(N)OC4=C3C(=O)CCC4)c3c(C)c(C)cc1c32 (configuration not stated)	28	0	8	-8	-6	-28	·	·
SMILES	Mdm2 MdmX PPI	Beta cell apopt	SKKanGAS inh	Calb FLC	CSC inhib	T cruzi repl	Mdm2-MdmX conf	FLuc counter
COCCn1c(Cc2ccccc2)nnc1SC(C)C(=O)NC1CC1 (configuration not stated)	-1	-3	·	·	-19	·	·	·
O=[N+]([O-])c1ccc(O)c(CN2CCCCCC2)c1	2	-4	2	-2	-10	-7	·	·
CC(=O)NC1CCCc2c1cnn2-c1ccc(C(C)(C)C)cc1 (configuration not stated)	2	0	-3	0	-16	-1	·	·
C[C@H]1CN([C@@H](C)CO)C(=O)c2cccc(NC(=O)c3nc4ccccc4s3)c2O[C@H]1CN(C)C(=O)Nc1ccc(F)cc1	33	4	·	·	9	·	·	·
Cc1ccc(C2NC(=NCc3ccccc3)Nc3nc(C)cc(=O)n32)cc1 (configuration not stated)	15	-13	0	-19	1	10	·	·
CC1CN(S(=O)(=O)c2cccc(C(=O)NCCCn3ccnc3)c2)CC(C)O1 (configuration not stated)	5	-3	-3	-8	-12	-8	·	·
Cc1ccc(NC(=O)CCNS(=O)(=O)c2ccc3[nH]c(=O)oc3c2)cc1F	-1	-1	-7	-8	-1	-1	·	·
CCCCNC(=O)C1CC(=O)N(CCc2ccccc2)C1 (configuration not stated)	17	3	-14	2	-32	-9	·	·
Cc1ccc(NC(=O)COc2coc(CN3CCc4ccccc43)cc2=O)cc1Cl	62*	11	-6	9	11	10	17	·
C=C(C)[C@@H]1CC=C(CN2CCN(Cc3ccccc3)CC2)CC1	-4	3	1	-3	22	39	·	·
COc1ccc(-c2ccc(C#N)c(OC(=O)c3c(Cl)cccc3Cl)n2)cc1	64*	-1	0	-4	46	-7	28	·
Cc1ccc([C@@H]2CC=C(C(=O)O)[C@H](c3ccccc3F)N2S(=O)(=O)c2ccccc2C)cc1	-39	·	·	·	·	·	·	·
Cn1c(=O)n(C)c2cc([N+](=O)[O-])c(N3CCN(S(=O)(=O)c4ccc(C(C)(C)C)cc4)CC3)cc21	60*	31	-11	36	29	46	38	70*
COc1cc([C@@H]2c3cc4c(cc3[C@@H](O[C@@H]3O[C@@H]5CO[C@@H](C)O[C@H]5[C@H](O)[C@H]3O)[C@H]3COC(=O)[C@H]23)OCO4)cc(OC)c1O	78*	11	5	·	64	-18	60*	32
Cc1ccc2[nH]c(C(=O)N/N=C/c3ccccc3O)c(C)c2c1	59*	86*	101*	-19	38	70*	78*	25
